Active and inactive are the calls of the source. No cut-off for these calls is given here.

In data set [1] the target is G-protein coupled bile acid receptor 1 (Homo sapiens) (UniProt Q8TDU6). As to the kind of experiment: Antagonist activity at TGR5 (unknown origin) expressed in HEK293T cells at 1 uM after 12 to 14 hrs by dual-glo luciferase reporter gene assay. In kind it is cell-based. The essentials:
(§1)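 Run as a selectivity screen against each listed receptor (14 nuclear receptors plus TGR5), in both agonist and antagonist modes. Test concentration was 1 µM, with n = 3.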

For data set [2], the target named is Retinoic acid receptor alpha (Homo sapiens) (UniProt P10276). Description: Transactivation of GAL4-tagged human RARalpha1 ligand binding domain (177 to 462 residues) expressed in HEK293T cells at 1 uM after 12 to 14 hrs by dual-glo luciferase reporter gene assay. It is filed as cell-based. Particulars: HEK-293T. The essentials: as §1
Chain of Retinoic acid receptor alpha (Homo sapiens) (P10276 whole entry, the tested form may be a part): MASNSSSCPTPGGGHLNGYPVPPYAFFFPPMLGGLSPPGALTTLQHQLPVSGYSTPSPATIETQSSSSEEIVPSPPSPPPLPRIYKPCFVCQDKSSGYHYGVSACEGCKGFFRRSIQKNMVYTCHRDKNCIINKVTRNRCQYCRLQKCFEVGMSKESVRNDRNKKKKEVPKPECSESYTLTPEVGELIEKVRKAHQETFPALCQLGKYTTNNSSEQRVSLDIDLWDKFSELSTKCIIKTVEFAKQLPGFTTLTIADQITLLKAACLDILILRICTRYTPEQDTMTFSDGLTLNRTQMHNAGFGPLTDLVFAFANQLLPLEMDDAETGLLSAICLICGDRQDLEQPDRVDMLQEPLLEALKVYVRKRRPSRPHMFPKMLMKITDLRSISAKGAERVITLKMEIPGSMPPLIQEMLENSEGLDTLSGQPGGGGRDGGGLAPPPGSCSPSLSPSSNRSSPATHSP
Data set [3] has as its system HeLa. As to the kind of experiment: Selectivity ratio for human FXR expressed in human HeLa cells co-expressing BSEP over GAL4-tagged human RARbeta1 ligand binding domain (177 to 455 residues) expressed in HEK293T cells. It is filed as cell-based.
The subject of data set [4] is HeLa. As to the kind of experiment: Selectivity ratio for human FXR expressed in human HeLa cells co-expressing BSEP over TGR5 (unknown origin) expressed in HEK293T cells. In kind it is cell-based.
Data set [5] deals with HeLa. Description: Selectivity ratio for human FXR expressed in human HeLa cells co-expressing BSEP over GAL4-tagged human RXRgamma ligand binding domain (229 to 463 residues) expressed in HEK293T cells. It is filed as cell-based.
For data set [6], the target named is Retinoic acid receptor gamma (Homo sapiens) (UniProt P13631). As to the kind of experiment: Antagonist activity at GAL4-tagged human RARgamma isoform 1 ligand binding domain (179 to 454 residues) expressed in HEK293T cells at 1 uM after 12 to 14 hrs by dual-glo luciferase reporter gene assay. In kind it is cell-based. Particulars: HEK-293T. The procedure, abridged:
as §1

The subject of data set [7] is HeLa. Description: Selectivity ratio for human FXR expressed in human HeLa cells co-expressing BSEP over GAL4-tagged human RXRbeta isoform 1 ligand binding domain (294 to 533 residues) expressed in HEK293T cells. In kind it is cell-based.
Data set [8] deals with Retinoic acid receptor RXR-alpha (Homo sapiens) (UniProt P19793). As to the kind of experiment: Transactivation of GAL4-tagged human RXRalpha ligand binding domain (225 to 462 residues) expressed in HEK293T cells at 1 uM after 12 to 14 hrs by dual-glo luciferase reporter gene assay. It is filed as cell-based. The settings on record: HEK-293T. The essentials:
as §1

Data set [9] addresses T1, Bile acid receptor (Homo sapiens) (UniProt Q96RI1).
T1 sequence (whole entry): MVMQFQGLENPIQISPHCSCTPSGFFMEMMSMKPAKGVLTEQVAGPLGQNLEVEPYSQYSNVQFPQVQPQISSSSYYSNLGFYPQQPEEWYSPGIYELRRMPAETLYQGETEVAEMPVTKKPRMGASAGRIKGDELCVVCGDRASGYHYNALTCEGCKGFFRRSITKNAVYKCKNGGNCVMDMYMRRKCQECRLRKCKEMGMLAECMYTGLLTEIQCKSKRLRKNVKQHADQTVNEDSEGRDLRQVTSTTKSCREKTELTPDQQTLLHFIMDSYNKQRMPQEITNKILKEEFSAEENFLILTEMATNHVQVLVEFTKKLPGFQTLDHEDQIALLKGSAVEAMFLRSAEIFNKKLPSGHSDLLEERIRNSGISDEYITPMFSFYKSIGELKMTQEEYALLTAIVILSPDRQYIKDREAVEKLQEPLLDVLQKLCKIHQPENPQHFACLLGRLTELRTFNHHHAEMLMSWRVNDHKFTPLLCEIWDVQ
Description: Modulation of FXR in human HepG2 cells assessed as induction of SHP mRNA expression at 10 nM by qRT-PCR analysis. In kind it is cell-based. The essentials:
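HepG2 hepatocarcinoma cells were incubated with the compound at 10 nM. FXR target-gene mRNA was quantified by qRT-PCR (n = 3), with significance at p < 0.05, 0.01 and 0.001.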

Data set [10] deals with HeLa. Description: Selectivity ratio for human FXR expressed in human HeLa cells co-expressing BSEP over GAL4-tagged human PXR isoform 1 ligand binding domain (138 to 434 residues) expressed in HEK293T cells. It is filed as cell-based.
The test system of data set [11] is HeLa. Description: Selectivity ratio for human FXR expressed in human HeLa cells co-expressing BSEP over GAL4-tagged human RARgamma isoform 1 ligand binding domain (179 to 454 residues) expressed in HEK293T cells. It is filed as cell-based.
For data set [12], the target named is Retinoic acid receptor alpha (Homo sapiens) (UniProt P10276). As to the kind of experiment: Antagonist activity at GAL4-tagged human RARalpha1 ligand binding domain (177 to 462 residues) expressed in HEK293T cells at 1 uM after 12 to 14 hrs by dual-glo luciferase reporter gene assay. In kind it is cell-based. The settings on record: HEK-293T. The procedure, abridged: as §1

For data set [13], the system named is HeLa. As to the kind of experiment: Selectivity ratio for human FXR expressed in human HeLa cells co-expressing BSEP over GAL4-tagged human PPARalpha ligand binding domain expressed in HEK293T cells. It is filed as cell-based.
For data set [14], the target named is Vitamin D3 receptor (Homo sapiens) (UniProt P11473). As to the kind of experiment: Antagonist activity at GAL4-tagged human VDR isoform 1 ligand binding domain (119 to 427 residues) expressed in HEK293T cells at 1 uM after 12 to 14 hrs by dual-glo luciferase reporter gene assay. It is filed as cell-based. Particulars: HEK-293T. The essentials:
as §1

The nature of data set [15]: Lipophilicity, logD of compound at pH 7.4 by LC-MS analysis. In kind it is physicochemical. Particulars: buffer, read-out: logD.
Data set [16] deals with Oxysterols receptor LXR-alpha (Homo sapiens) (UniProt Q13133). Description: Transactivation of GAL4-tagged human LXRalpha ligand binding domain expressed in HEK293T cells at 1 uM after 12 to 14 hrs by dual-glo luciferase reporter gene assay. It is filed as cell-based. Particulars: HEK-293T. The essentials: as §1
Chain of Oxysterols receptor LXR-alpha (Homo sapiens) (Q13133 whole entry, the tested form may be a part, canonical isoform): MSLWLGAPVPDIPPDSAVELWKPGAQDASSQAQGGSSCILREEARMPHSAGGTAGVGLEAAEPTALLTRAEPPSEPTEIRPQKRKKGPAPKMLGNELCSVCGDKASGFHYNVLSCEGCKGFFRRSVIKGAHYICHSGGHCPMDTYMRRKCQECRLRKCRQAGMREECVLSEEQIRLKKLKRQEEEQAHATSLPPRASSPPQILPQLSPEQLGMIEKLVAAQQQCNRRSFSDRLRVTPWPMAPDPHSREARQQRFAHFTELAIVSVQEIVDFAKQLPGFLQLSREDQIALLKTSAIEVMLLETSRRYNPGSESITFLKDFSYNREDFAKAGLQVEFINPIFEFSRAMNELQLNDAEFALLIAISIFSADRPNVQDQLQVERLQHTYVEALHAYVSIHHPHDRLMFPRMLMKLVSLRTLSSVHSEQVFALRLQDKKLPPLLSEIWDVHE
Data set [17] concerns the target Nuclear receptor subfamily 1 group I member 2 (Homo sapiens, UniProt O75469). Description: Transactivation of GAL4-tagged human PXR isoform 1 ligand binding domain (138 to 434 residues) expressed in HEK293T cells at 1 uM after 12 to 14 hrs by dual-glo luciferase reporter gene assay. It is filed as cell-based. Particulars: hek-293t. The essentials:
as §1

The test system of data set [18] is HeLa. As to the kind of experiment: Selectivity ratio for human FXR expressed in human HeLa cells co-expressing BSEP over GAL4-tagged human RARalpha1 ligand binding domain (177 to 462 residues) expressed in HEK293T cells. It is filed as cell-based.
Data set [19] deals with Peroxisome proliferator-activated receptor delta (Homo sapiens) (UniProt Q03181). Description: Antagonist activity at GAL4-tagged human PPARdelta ligand binding domain expressed in HEK293T cells at 1 uM after 12 to 14 hrs by dual-glo luciferase reporter gene assay. It is filed as cell-based. Particulars: HEK-293T. The procedure, abridged:
as §1

Data set [20] has as its system HeLa. Description: Selectivity ratio for human FXR expressed in human HeLa cells co-expressing BSEP over GAL4-tagged human CAR isoform 6 ligand binding domain (48 to 324 residues) expressed in HEK293T cells. It is filed as cell-based.
Data set [21] deals with HeLa. Description: Selectivity ratio for human FXR expressed in human HeLa cells co-expressing BSEP over GAL4-tagged human LXRbeta ligand binding domain expressed in HEK293T cells. In kind it is cell-based.
In data set [22] the target is Vitamin D3 receptor (Homo sapiens) (UniProt P11473). As to the kind of experiment: Transactivation of GAL4-tagged human VDR isoform 1 ligand binding domain (119 to 427 residues) expressed in HEK293T cells at 1 uM after 12 to 14 hrs by dual-glo luciferase reporter gene assay. In kind it is cell-based. Particulars: HEK-293T. The procedure, abridged:
as §1

Data set [23] has as its target T2, Bile acid receptor (Homo sapiens, UniProt Q96RI1).
T2 sequence (Q96RI1 whole entry): T1 sequence (whole entry)
Description: Transactivation of human FXR expressed in human HeLa cells co-expressing BSEP after 24 hrs by dual-glo luciferase reporter gene assay. It is filed as cell-based. Particulars: read-out: EC50. The essentials:
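Full-length reporter system with constitutive expression of hFXR and hRXR. A constitutive Renilla luciferase served for normalization and as a toxicity control. Maximum relative activation was expressed against a reference FXR agonist at 3 µM, set as 100%.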

Chain of Vitamin D3 receptor (Homo sapiens) (P11473 whole entry, the tested form may be a part, canonical isoform): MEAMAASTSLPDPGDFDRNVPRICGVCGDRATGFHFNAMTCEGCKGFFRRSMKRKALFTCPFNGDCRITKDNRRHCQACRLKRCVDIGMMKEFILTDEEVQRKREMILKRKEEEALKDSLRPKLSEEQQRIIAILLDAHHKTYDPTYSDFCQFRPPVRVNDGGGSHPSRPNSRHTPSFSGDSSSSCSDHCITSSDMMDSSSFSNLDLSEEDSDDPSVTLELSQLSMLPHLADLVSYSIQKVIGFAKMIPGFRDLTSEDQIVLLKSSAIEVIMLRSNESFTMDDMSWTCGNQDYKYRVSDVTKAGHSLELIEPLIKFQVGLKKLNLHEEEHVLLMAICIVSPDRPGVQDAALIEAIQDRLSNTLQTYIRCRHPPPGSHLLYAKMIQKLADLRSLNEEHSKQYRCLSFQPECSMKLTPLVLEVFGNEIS
Chain of Retinoic acid receptor gamma (Homo sapiens) (P13631 whole entry, the tested form may be a part, canonical isoform): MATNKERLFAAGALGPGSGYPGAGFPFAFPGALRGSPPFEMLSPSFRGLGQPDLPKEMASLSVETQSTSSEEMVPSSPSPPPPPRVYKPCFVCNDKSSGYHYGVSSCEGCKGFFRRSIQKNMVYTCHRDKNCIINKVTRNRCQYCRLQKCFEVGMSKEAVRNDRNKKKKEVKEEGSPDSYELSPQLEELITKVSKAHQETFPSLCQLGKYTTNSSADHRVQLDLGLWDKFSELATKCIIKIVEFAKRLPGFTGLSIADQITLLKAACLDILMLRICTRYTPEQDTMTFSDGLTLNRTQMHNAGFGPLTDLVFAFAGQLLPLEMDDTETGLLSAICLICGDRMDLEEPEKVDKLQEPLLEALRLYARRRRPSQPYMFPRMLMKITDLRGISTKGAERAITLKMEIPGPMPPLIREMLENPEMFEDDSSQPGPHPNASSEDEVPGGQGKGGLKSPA
Chain of Nuclear receptor subfamily 1 group I member 2 (O75469 whole entry, the tested form may be a part, canonical isoform): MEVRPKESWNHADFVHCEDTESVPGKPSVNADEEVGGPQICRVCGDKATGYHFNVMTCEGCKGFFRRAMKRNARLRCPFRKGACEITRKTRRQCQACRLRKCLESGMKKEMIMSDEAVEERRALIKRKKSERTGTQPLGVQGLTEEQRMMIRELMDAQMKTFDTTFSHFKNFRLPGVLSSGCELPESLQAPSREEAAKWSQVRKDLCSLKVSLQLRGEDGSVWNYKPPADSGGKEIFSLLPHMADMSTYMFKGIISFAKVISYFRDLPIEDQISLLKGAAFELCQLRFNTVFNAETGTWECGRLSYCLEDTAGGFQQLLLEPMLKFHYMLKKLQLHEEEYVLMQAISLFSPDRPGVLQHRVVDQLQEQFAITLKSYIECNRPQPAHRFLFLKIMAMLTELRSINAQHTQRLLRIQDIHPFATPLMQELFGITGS
Chain of Peroxisome proliferator-activated receptor delta (Homo sapiens) (Q03181 whole entry, the tested form may be a part): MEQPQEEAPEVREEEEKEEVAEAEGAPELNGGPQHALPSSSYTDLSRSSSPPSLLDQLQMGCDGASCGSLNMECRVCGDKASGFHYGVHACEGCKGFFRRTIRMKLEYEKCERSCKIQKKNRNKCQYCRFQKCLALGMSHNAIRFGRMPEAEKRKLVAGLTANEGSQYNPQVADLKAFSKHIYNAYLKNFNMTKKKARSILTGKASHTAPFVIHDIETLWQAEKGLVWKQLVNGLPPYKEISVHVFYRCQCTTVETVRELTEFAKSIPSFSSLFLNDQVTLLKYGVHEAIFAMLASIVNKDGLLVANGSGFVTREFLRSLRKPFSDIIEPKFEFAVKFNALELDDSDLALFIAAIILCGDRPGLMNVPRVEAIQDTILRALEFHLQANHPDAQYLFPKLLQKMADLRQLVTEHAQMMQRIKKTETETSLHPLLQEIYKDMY
Chain of Retinoic acid receptor RXR-alpha (Homo sapiens) (P19793 whole entry, the tested form may be a part): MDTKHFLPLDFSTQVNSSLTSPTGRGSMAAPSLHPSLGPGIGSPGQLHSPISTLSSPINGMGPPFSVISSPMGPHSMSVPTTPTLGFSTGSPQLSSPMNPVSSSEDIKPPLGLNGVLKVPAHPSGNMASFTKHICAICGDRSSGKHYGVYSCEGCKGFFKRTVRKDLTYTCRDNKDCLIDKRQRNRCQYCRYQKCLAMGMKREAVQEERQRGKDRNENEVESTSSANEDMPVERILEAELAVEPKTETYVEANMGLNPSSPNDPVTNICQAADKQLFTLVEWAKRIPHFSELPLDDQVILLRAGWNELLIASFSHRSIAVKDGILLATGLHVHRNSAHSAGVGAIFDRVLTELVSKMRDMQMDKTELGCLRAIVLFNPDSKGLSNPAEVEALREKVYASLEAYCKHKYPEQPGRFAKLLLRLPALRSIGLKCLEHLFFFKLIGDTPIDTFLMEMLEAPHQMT
Chain of G-protein coupled bile acid receptor 1 (Homo sapiens) (Q8TDU6 whole entry): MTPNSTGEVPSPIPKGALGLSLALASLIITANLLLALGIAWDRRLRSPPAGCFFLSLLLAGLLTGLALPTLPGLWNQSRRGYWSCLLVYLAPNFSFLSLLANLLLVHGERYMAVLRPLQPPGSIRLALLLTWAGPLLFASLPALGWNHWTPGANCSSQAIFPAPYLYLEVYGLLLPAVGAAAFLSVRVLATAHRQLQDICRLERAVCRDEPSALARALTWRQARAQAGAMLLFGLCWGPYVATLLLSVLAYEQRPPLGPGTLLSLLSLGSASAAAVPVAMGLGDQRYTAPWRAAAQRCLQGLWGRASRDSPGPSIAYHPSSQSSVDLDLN

`COc1ccc(CNc2c(-c3cc(Cl)ccn3)nc3ccc(Cl)cn23)cc1`: the inhibition entry in data set [1], in [6], in data set [12], in data set [14] and in data set [19] was “inactive” in each case. Besides, the outcome in data set [2], in data set [8], in [16] and in [22] was inactive. Also, the Selectivity ratio in data set [3], in [4], in data set [5], in data set [7], in data set [10] and in data set [11] was 3000 throughout. Moreover, the Selectivity ratio in [13], in data set [18], in data set [20] and in [21] was 3000 each time. For the same compound, the result in [9] was Active. Further, the logD in [15] came out at 1.69. In addition, in [17], the Activity result is given as “Not Active”. In data set [23], the EC50 amounted to 0.3 nM.

The values above are taken from ChEMBL document CHEMBL4038333, “Nonacidic Farnesoid X Receptor Modulators” (J Med Chem, 2017).
